This assay deals with PPC-1 cells, TRAIL potentiation, ATPlite luminescence, 24 h. The assay can be described thus: TRAIL killing potentiation in PPC-1 cells, confirmation, cell-based, ATPlite luminescence (AID 1624). The following applies: stronger effect = higher value. In outline: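 Material: PPC-1 human cancer cell line; probe or stimulus: TRAIL stimulus; dosing: compound at 1.25 to 5 µM final concentration; times: 4 h compound pretreatment, then 24 h TRAIL exposure, 37 °C; measured by: ATPlite luminescence measuring cellular ATP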

The mark [1] stands for this setting: compound alone cytotoxicity, at 5 µM.
Where [2] appears, read: compound plus TRAIL, at 1.25 µM.

The structures appear in SMILES notation.

As to `CCSc1nc(-c2ccccc2)nc(C(Cl)Cl)n1`, the cytotoxicity with TRAIL was 96% (at 5 µM); 43% under setting [2]; 61% (compound plus TRAIL, at 2.5 µM). The cytotoxicity without TRAIL under setting [1] was found to be 41%; the cytotoxicity without TRAIL (compound alone, at 1.25 µM) is 18%; the cytotoxicity without TRAIL (compound alone, at 2.5 µM) came out at 26%.
On to `CSc1nc(-c2ccc(C)cc2)nc(C(Cl)Cl)n1`, for which the cytotoxicity with TRAIL is, setting by setting: (at 5 µM) 100%; under setting [2], 94%; (compound plus TRAIL, at 2.5 µM) 100%. The cytotoxicity without TRAIL is, setting by setting: under setting [1], 45%; (compound alone, at 1.25 µM) 49%; (compound alone, at 2.5 µM) 48%.
Regarding `CSc1nc(-c2ccccc2)nc(C(Cl)Cl)n1`, the cytotoxicity with TRAIL reads like this: (at 5 µM) 100%; under setting [2], 83%; (compound plus TRAIL, at 2.5 µM) 96%. Besides, the cytotoxicity without TRAIL under setting [1] was 56%; the cytotoxicity without TRAIL (compound alone, at 1.25 µM) is 52%; the cytotoxicity without TRAIL (compound alone, at 2.5 µM) is 56%.

The values above are taken from PubChem BioAssay AID1624 (Sanford-Burnham Center for Chemical Genomics, 2009).
